In ChEMBL document CHEMBL1147607, “Side-chain length is important for shogaols in protecting neuronal cells from beta-amyloid insult” (2004):

Columns and labels:
[1] = tested on: PC-12; test: Effective dose to protect PC12 cells from beta-Amyloid (BA) insult was determined using MTT reduction assay; type: functional; details: Rattus norvegicus, read-out: ED50 (the source's name)
Outline: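 PC12 cells in high-glucose DMEM with 10% horse serum, 5% fetal calf serum and 1% penicillin/streptomycin were plated overnight. They were then co-incubated 24 h with βA(1-42) (DMSO stock) and test compound at five concentrations, final DMSO <1%. MTT was added for 1 h at 37 °C, then lysing buffer overnight at 37 °C, and OD read at 570 nm. Viability was referenced to DMSO-only and βA-only wells. ED50 came from dose–response curves; curcumin was the positive control.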

[2] = tested on: IMR-32; test: Effective dose to protect IMR-32 cells from beta-Amyloid (BA) insult was determined using MTT reduction assay; type: functional; details: Homo sapiens, read-out: ED50 (the source's name)
Outline: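 IMR-32 human neuroblastoma cells in Minimum Essential Medium with Earle's salts and L-glutamine, 10% fetal bovine serum and 1% penicillin/streptomycin were run as in the PC12 protocol. Cells were co-exposed 24 h to βA(1-42) and test compound at five concentrations, final DMSO <1%. MTT was reduced for 1 h at 37 °C, then lysed overnight, with OD read at 570 nm. ED50 came from dose–response curves.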

SMILES	EC50 [1] [µM]	EC50 [2] [µM]
CCCCCC/C=C/C(=O)CCc1ccc(O)c(OC)c1	8.6	12
CCCCCCCCC/C=C/C(=O)CCc1ccc(O)c(OC)c1	1.8	3.3
CCCCCCCC/C=C/C(=O)CCc1ccc(O)c(OC)c1	4.4	6.2
CCCC/C=C/C(=O)CCc1ccc(O)c(OC)c1	29	37.4
CCCCCCCCCCC/C=C/C(=O)CCc1ccc(O)c(OC)c1	0.2	0.5
CCCCCCC/C=C/C(=O)CCc1ccc(O)c(OC)c1	5.9	8.8
CCC/C=C/C(=O)CCc1ccc(O)c(OC)c1	45.9	61.2
CCCCCCCCCC/C=C/C(=O)CCc1ccc(O)c(OC)c1	0.5	1.4
COc1cc(/C=C/C(=O)CC(=O)/C=C/c2ccc(O)c(OC)c2)ccc1O [CURCUMIN]	17.1	23.9
CCCCC/C=C/C(=O)CCc1ccc(O)c(OC)c1 [SHOGAOL]	16.3	24.2
COc1cc(CCC(C)=O)ccc1O [ZINGERONE]	> 129	> 129
